Columns and labels:
Mus musculus [1] = test: In Vivo detection in Mice brains after oral administration of 58.33 mg/kg detected in the form of AZT 5`-P after 1 hr; type: functional
Mus musculus [2] = test: In Vivo detection in Mice brains after oral administration of 58.33 mg/kg detected in the form of AZT phosphodiester 3 after 4 hr; type: functional
Mus musculus [3] = test: In Vivo detection of total AZT in Mice plasma after oral administration of 58.33 mg/kg after 1 hr; type: functional, organism-based; design: dose 58.33 mg/kg
Outline: (§1)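 Male Swiss mice (18–20 g, six weeks old) given the test substance or vehicle ([…]) by gavage as a 3 mM solution (1.5 µmol/mouse). Aortic blood was collected into heparinized tubes at 0.5–48 h and centrifuged at 13000g for 10 min. Plasma was stored at -22 °C and analysed by HPLC. Three mice were used per time point, in triplicate. Values were not corrected for recovery.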

Mus musculus [4] = test: In Vivo detection in Mice brains after oral administration of 58.33 mg/kg detected in the form of AZT after 2 hr; type: functional
Mus musculus [5] = test: In Vivo detection in Mice plasma after oral administration of 58.33 mg/kg detected in the form of AZT phosphodiester 3 after 1 hr; type: functional, organism-based; design: dose 58.33 mg/kg; outline: as §1
Mus musculus [6] = test: In Vivo detection in Mice plasma after oral administration of 58.33 mg/kg detected in the form of AZT after 2 hr; type: functional, organism-based; design: dose 58.33 mg/kg
Mus musculus [7] = test: In Vivo detection of total AZT in Mice brains after oral administration of 58.33 mg/kg after 0.5 hr; type: functional
Outline: (§2)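 Male Swiss mice (18–20 g) dosed orally with a 3 mM solution in […] vehicle; decapitated at 0.5–48 h. Brains were homogenized in acetonitrile-water (3:1), centrifuged at 6000g for 40 min at 4 °C, lyophilized, redissolved in water and filtered (0.45 µm). Reversed-phase C18 column-switching HPLC with diode-array detection; standard spiking; vehicle-fed controls. Three mice per point, triplicates.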

Mus musculus [8] = test: In Vivo detection in Mice brains after oral administration of 58.33 mg/kg detected in the form of AZT phosphodiester 3 after 24 hr; type: functional
Mus musculus [9] = test: In Vivo detection in Mice brains after oral administration of 58.33 mg/kg detected in the form of AZT 5`-P after 4 hr; type: functional
Mus musculus [10] = test: In Vivo detection in Mice plasma after oral administration of 58.33 mg/kg detected in the form of AZT phosphodiester 3 after 48 hr; type: functional, organism-based; design: dose 58.33 mg/kg; outline: as §1
Mus musculus [11] = test: In Vivo detection of total AZT in Mice brains after oral administration of 58.33 mg/kg after 2 hr; type: functional; outline: as §2
Mus musculus [12] = test: In Vivo detection in Mice brains after oral administration of 58.33 mg/kg detected in the form of AZT phosphodiester 2 after 0.5 hr; type: functional
Mus musculus [13] = test: In Vivo detection in Mice plasma after oral administration of 58.33 mg/kg detected in the form of AZT 5`-P after 48 hr; type: functional, organism-based; design: dose 58.33 mg/kg
Mus musculus [14] = test: In Vivo detection in Mice brains after oral administration of 58.33 mg/kg detected in the form of AZT phosphodiester 3 after 1 hr; type: functional
Mus musculus [15] = test: In Vivo detection of total AZT in Mice plasma after oral administration of 58.33 mg/kg after 24 hr; type: functional, organism-based; design: dose 58.33 mg/kg; outline: as §1
Mus musculus [16] = species: Mus musculus; test: Concentration of external nucleoside in mouse brain; type: functional
Outline: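 Crude synaptosomes from three mouse brains were prepared by Gray–Whittaker homogenization in 10% sucrose buffered with 5 mM Tris-HCl, pH 7.4. The 7000g pellet was resuspended and incubated with each nucleoside at 3 mM for 15 min at 37 °C, stopped by cold 10-fold dilution and washed twice. Internal nucleoside was extracted in acetonitrile–water (3:1) and measured by HPLC.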

Mus musculus [17] = test: In Vivo detection in Mice brains after oral administration of 58.33 mg/kg detected in the form of AZT phosphodiester 3 after 8 hr; type: functional
Mus musculus [18] = test: In Vivo detection in Mice brains after oral administration of 58.33 mg/kg detected in the form of AZT after 48 hr; type: functional
Mus musculus [19] = test: In Vivo detection in Mice plasma after oral administration of 58.33 mg/kg detected in the form of AZT 5`-P after 1 hr; type: functional, organism-based; design: dose 58.33 mg/kg
Mus musculus [20] = test: In Vivo detection of total AZT in Mice plasma after oral administration of 58.33 mg/kg after 2 hr; type: functional, organism-based; design: dose 58.33 mg/kg; outline: as §1
Mus musculus [21] = test: In Vivo detection of total AZT in Mice brains after oral administration of 58.33 mg/kg after 24 hr; type: functional; outline: as §2
Mus musculus [22] = test: In Vivo detection of total AZT in Mice plasma after oral administration of 58.33 mg/kg after 8 hr; type: functional, organism-based; design: dose 58.33 mg/kg; outline: as §1
Mus musculus [23] = test: In Vivo detection in Mice plasma after oral administration of 58.33 mg/kg detected in the form of AZT 5`-P after 8 hr; type: functional, organism-based; design: dose 58.33 mg/kg
Mus musculus [24] = test: In Vivo detection in Mice brains after oral administration of 41.63 mg/kg detected in the form of AZT after 8 hr; type: functional
Mus musculus [25] = test: In Vivo detection in Mice plasma after oral administration of 41.63 mg/kg detected in the form of AZT phosphodiester 2 after 1 hr; type: functional, organism-based; design: dose 41.63 mg/kg
Mus musculus [26] = test: In Vivo detection in Mice plasma after oral administration of 41.63 mg/kg detected in the form of AZT phosphodiester 2 after 2 hr; type: functional, organism-based; design: dose 41.63 mg/kg
Mus musculus [27] = test: In Vivo detection in Mice plasma after oral administration of 41.63 mg/kg detected in the form of AZT 5`-P after 2 hr; type: functional, organism-based; design: dose 41.63 mg/kg
Mus musculus [28] = test: In Vivo detection of total AZT in Mice plasma after oral administration of 41.63 mg/kg after 1 hr; type: functional, organism-based; design: dose 41.63 mg/kg; outline: as §1
Mus musculus [29] = test: In Vivo detection in Mice brains after oral administration of 41.63 mg/kg detected in the form of AZT phosphodiester 2 after 0.5 hr; type: functional
Mus musculus [30] = test: In Vivo detection in Mice brains after oral administration of 41.63 mg/kg detected in the form of AZT after 24 hr; type: functional
Mus musculus [31] = test: In Vivo detection in Mice plasma after oral administration of 41.63 mg/kg detected in the form of AZT 5`-P after 8 hr; type: functional, organism-based; design: dose 41.63 mg/kg
Mus musculus [32] = test: In Vivo detection of total AZT in Mice plasma after oral administration of 41.63 mg/kg after 8 hr; type: functional, organism-based; design: dose 41.63 mg/kg; outline: as §1
Mus musculus [33] = test: In Vivo detection of total AZT in Mice plasma after oral administration of 41.63 mg/kg after 24 hr; type: functional, organism-based; design: dose 41.63 mg/kg; outline: as §1
Mus musculus [34] = test: In Vivo detection in Mice plasma after oral administration of 41.63 mg/kg detected in the form of AZT after 24 hr; type: functional, organism-based; design: dose 41.63 mg/kg
Mus musculus [35] = test: In Vivo detection of total AZT in Mice brains after oral administration of 41.63 mg/kg after 4 hr; type: functional; outline: as §2
Mus musculus [36] = test: In Vivo detection in Mice brains after oral administration of 41.63 mg/kg detected in the form of AZT phosphodiester 2 after 24 hr; type: functional
Mus musculus [37] = test: In Vivo detection in Mice plasma after oral administration of 41.63 mg/kg detected in the form of AZT phosphodiester 2 after 4 hr; type: functional, organism-based; design: dose 41.63 mg/kg
Mus musculus [38] = test: In Vivo detection in Mice brains after oral administration of 41.63 mg/kg detected in the form of AZT after 48 hr; type: functional
Mus musculus [39] = test: In Vivo detection of total AZT in Mice plasma after oral administration of 41.63 mg/kg after 4 hr; type: functional, organism-based; design: dose 41.63 mg/kg; outline: as §1

CCCCCCCCCCCCCCCCOP(=O)(OCCO[C@H]1O[C@H](CO)[C@@H](O)[C@H](O)[C@@H]1O)OCC1OC(n2cc(C)c(=O)[nH]c2=O)CC1N=[N+]=[N-] (some centres undefined) was tested, and the Brain content (Mus musculus [1]) was 147 nmol/g, the Brain content (Mus musculus [2]) was 0 nM ml-1 and the Plasma content (Mus musculus [3]) was 14 nM ml-1. The Brain content (Mus musculus [4]) was 2.9 nmol/g, the Plasma content (Mus musculus [5]) was 0 nM ml-1 and the Plasma content (Mus musculus [6]) was 1.4 nM ml-1. For the same molecule, the Brain content (Mus musculus [7]) was 38.5 nM ml-1, the Brain content (Mus musculus [8]) was 0 nmol/g and the Brain content (Mus musculus [9]) was 114 nmol/g. The Plasma content (Mus musculus [10]) was 0 nM ml-1, the Brain content (Mus musculus [11]) was 140.8 nM ml-1 and the Brain content (Mus musculus [12]) was 0.3 nmol/g. For the same molecule, the Plasma content (Mus musculus [13]) was 14.2 nM ml-1, the Brain content (Mus musculus [14]) was 0 nmol/g and the Plasma content (Mus musculus [15]) was 28.5 nM ml-1. For the same molecule, the External nucleoside (Mus musculus [16]) was 9100 nM/g, the Brain content (Mus musculus [17]) was 0 nM ml-1 and the Brain content (Mus musculus [18]) was 1.1 nmol/g. For the same molecule, the Plasma content (Mus musculus [19]) was 12.7 nM ml-1, the Plasma content (Mus musculus [20]) was 5.4 nM ml-1 and the Brain content (Mus musculus [21]) was 87.9 nM ml-1. It also gave a Plasma content (Mus musculus [22]) of 26.3 nM ml-1 and a Plasma content (Mus musculus [23]) of 17.7 nM ml-1.

For Cc1cn([C@H]2C[C@H](N=[N+]=[N-])[C@@H](COP(=O)(O)OCCO[C@H]3O[C@H](CO)[C@@H](O)[C@H](O)[C@@H]3O)O2)c(=O)[nH]c1=O, the Brain content (Mus musculus [24]) was 0.9 nmol/g, the Plasma content (Mus musculus [25]) was 5.2 nM ml-1 and the Plasma content (Mus musculus [26]) was 1.6 nM ml-1. It also gave a Plasma content (Mus musculus [27]) of 15 nM ml-1, a Plasma content (Mus musculus [28]) of 43.5 nM ml-1 and a Brain content (Mus musculus [29]) of 5.8 nM ml-1. The Brain content (Mus musculus [30]) was 0.8 nmol/g, the Plasma content (Mus musculus [31]) was 5.7 nM ml-1 and the Plasma content (Mus musculus [32]) was 5.7 nM ml-1. It also gave a Plasma content (Mus musculus [33]) of 26.8 nM ml-1, a Plasma content (Mus musculus [34]) of 0 nM ml-1 and a Brain content (Mus musculus [35]) of 68.1 nM ml-1. The Brain content (Mus musculus [36]) was 4.5 nM ml-1, the Plasma content (Mus musculus [37]) was 0 nM ml-1 and the Brain content (Mus musculus [38]) was 0.8 nmol/g. It also gave a Plasma content (Mus musculus [39]) of 6.7 nM ml-1.

Source: ChEMBL document CHEMBL1125520, “Improved brain delivery of AZT using a glycosyl phosphotriester prodrug” (1992)
